The list is not random: actives were taken first. Their share in the collection is about 3%.
PLCg1 inh: PLC-gamma1 enzyme inhibitors, primary screen, biochemical, fluorescence, purified enzyme; 1-phosphatidylinositol 4,5-bisphosphate phosphodiesterase gamma-1 (Homo sapiens), P19174; fluorogenic substrate; inhibition, % at 12.2 µM; 0.84% of 370,000 active; AID 720700, 2013
PLCb3 inh: human PLC-beta3 inhibitors, primary screen, biochemical, fluorescence. 1-phosphatidylinositol 4,5-bisphosphate phosphodiesterase beta-3 (Homo sapiens), Q01970. Purified PLC-beta3, fluorogenic substrate. 0.18% of 370,000 active. inhibition, % at 12.2 µM; in the data active means inhibition above about 11%
DDE Tn7 FP inh: inhibitors of Tn7 peptide binding to fibrin DD(E), primary screen, biochemical, fluorescence polarization, human fibrin, Tn7 probe; Fibrinogen beta chain (Homo sapiens), P02675; FP displacement of FITC-Tn7 peptide from fibrin DD(E); 0% = median of compound wells per plate; inhibition, % at 8.3 µM; 0.13% of 370,000 active;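 active means inhibition above the mean of compounds falling within the control limits plus 3 SD of them, cut at about 14% in these data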
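Measure: % inhibition scaled between sample-field median and high-control FP; Test system: human fibrin DD(E); Quantity: 2 µM final DD(E) protein; Doses: one dose, 8.3 µM nominal; Schedule: compound with protein 10 min, then 3 h after probe, room temperature; Detection: fluorescence polarization; Medium: Tris buffer with calcium and detergent, pH 7.8.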
CendR NRP1 mod: modulators of CendR peptide binding to NRP-1, primary screen, biochemical, fluorescence polarization, uHTS; Neuropilin-1 (Homo sapiens), O14786; FAM-RPARPAR peptide binding to NRP-1; inhibition, % at 25 µM; 0.85% of 360,000 active;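 active means inhibition or corrected inhibition above about 18%, plus a signal ratio from 0.5 to 1.5, limit read from the data, passing the limit was not always enough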
Target sequence (O14786 whole entry, looked up): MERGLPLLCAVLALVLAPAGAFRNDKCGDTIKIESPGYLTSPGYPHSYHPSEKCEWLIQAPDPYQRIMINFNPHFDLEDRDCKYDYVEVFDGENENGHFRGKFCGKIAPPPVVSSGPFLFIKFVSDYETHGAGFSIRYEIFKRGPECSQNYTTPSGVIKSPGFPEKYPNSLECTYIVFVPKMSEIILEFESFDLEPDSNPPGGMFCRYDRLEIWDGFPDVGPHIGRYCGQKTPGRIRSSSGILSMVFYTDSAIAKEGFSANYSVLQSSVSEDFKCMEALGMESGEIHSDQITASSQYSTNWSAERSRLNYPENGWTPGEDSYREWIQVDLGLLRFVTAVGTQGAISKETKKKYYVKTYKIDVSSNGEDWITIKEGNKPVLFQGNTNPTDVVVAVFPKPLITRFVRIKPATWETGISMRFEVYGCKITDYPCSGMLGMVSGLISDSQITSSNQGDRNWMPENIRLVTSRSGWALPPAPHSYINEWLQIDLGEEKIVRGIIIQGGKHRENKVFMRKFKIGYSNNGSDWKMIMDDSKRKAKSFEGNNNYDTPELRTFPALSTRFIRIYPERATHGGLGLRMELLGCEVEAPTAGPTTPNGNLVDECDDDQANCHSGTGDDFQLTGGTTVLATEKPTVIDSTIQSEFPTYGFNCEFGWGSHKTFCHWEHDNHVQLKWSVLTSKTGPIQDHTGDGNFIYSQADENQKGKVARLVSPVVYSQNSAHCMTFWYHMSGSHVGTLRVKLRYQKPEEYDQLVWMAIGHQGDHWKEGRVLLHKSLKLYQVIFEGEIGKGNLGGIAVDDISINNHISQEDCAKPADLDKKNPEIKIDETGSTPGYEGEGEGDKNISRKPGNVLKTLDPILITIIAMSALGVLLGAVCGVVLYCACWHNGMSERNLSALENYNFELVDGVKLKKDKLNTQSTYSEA
DDE Tn6 FP inh: inhibitors of Tn6 peptide binding to fibrin DD(E), primary screen, biochemical, fluorescence polarization, human fibrin, Tn6 probe; Fibrinogen beta chain (Homo sapiens), P02675; Fibrin DD(E) TRITC-Tn6 fluorescence polarization displacement; inhibition, % at 8.3 µM; 0.21% of 370,000 active; AID 720509, 2013;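 active means inhibition above a per-campaign cutoff: mean of compounds within control limits plus 3 SD, cut at about 15% in these data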
KLK7 zymogen act: proKLK7 zymogen activators, primary screen, biochemical, fluorescence intensity. 0.9% of 370,000 active. activation, % at 7 µM. Kallikrein-7 (Homo sapiens), P49862. purified proKLK7, EDANS-DABCYL substrate fluorescence; 100% is mature enzyme control, 0% vehicle;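 active means activation above the mean of all tested compounds plus 3 SD, computed per campaign excluding outliers beyond control limits, cut at about 13% in these data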
DDE Tn6 FP ctr: counter-screen hit for Tn6 peptide-fibrin DD(E) binding disruption. shares compounds with DDE Tn6 FP inh. TRITC-Tn6 fluorescence polarization displacement; 0% = median of compound wells, not DMSO. inhibition, % at 8.3 µM. 2% of 680 active;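 active means inhibition above the mean of test compounds lying between the control limits plus 3 SD of those, cut at about 14% in these data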
DDE Tn6 confirm: inhibitors of Tn6 peptide binding to fibrin DD(E), confirmation, biochemical, fluorescence polarization, human fibrin, Tn6 probe. 10% of 680 active. FP displacement of TRITC-Tn6 peptide from DD(E); 0% = per-plate median of test wells. shares compounds with DDE Tn6 FP inh. inhibition, % at 8.3 µM;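 active means inhibition above the mean of compounds lying within the control limits plus 3 SD, cut at about 16% in these data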
PLCg1 ctr: PLC-gamma1 enzyme inhibitors, counter-screen for PLC-beta3 inhibitor project, biochemical, fluorescence; 3.1% of 3,300 active; purified PLC-gamma1, fluorogenic substrate; inhibition, % at 12.3 µM; shares compounds with PLCg1 inh
PLCbeta3 conf: PLC-beta3 inhibitor confirmation, biochemical, fluorescence, purified enzyme. 1% of 3,300 active. shares compounds with PLCg1 inh. AID 743261, 2014. fluorogenic substrate fluorescence. inhibition, % at 12.3 µM; in the data active means inhibition above about 11%
Of the large screens only hits and unclear results are named; the others gave an inactive call (follow-up assays come after a bar, where shown). Unless noted, no stated cut-off is given here; in the data, active means inhibition above about 9.5%; inactive means the rest.

CC(C)CNC(=O)OCc1cn(Cc2ccccc2Cl)nn1	none (no result: CendR NRP1 mod)
CCOC(=O)Cn1cc(CN2C(C(=O)OC)CN(Cc3ccc(F)cc3)CCS2(=O)=O)nn1 (configuration not stated)	none (no result: CendR NRP1 mod)
CN(C)S(=O)(=O)c1ccc(NC(=O)COC(=O)CC2CC3CCC2C3)cc1 (configuration not stated)	PLCg1 inh 9.8 | PLCg1 ctr inactive | PLCbeta3 conf inactive
Cc1cccc(OCCCn2c(CO)nc3ccccc32)c1	PLCg1 inh 12 | PLCg1 ctr inactive | PLCbeta3 conf inactive
O=C(Nc1nn[nH]n1)C12CC3CC(CC(C3)C1)C2	PLCg1 inh 10 | PLCg1 ctr inactive | PLCbeta3 conf inactive
Cc1cccc(OCC(=O)N(C)CCc2ccccn2)c1	PLCb3 inh 11.4 | PLCg1 ctr inactive | PLCbeta3 conf inactive
CCOC(=O)c1cccc(S(=O)(=O)N2CCCC2)c1	PLCg1 inh 10 | PLCg1 ctr inactive | PLCbeta3 conf inactive
O=C(NC1CCCCCCC1)c1ccco1	PLCg1 inh 11 | PLCg1 ctr inactive | PLCbeta3 conf inactive
O=C(O)CCN(Cc1ccccc1)S(=O)(=O)c1ccc(Cl)cc1F	PLCg1 inh 9.6, DDE Tn6 FP inh 15.6 | DDE Tn6 FP ctr inactive | DDE Tn6 confirm inactive | PLCg1 ctr inactive | PLCbeta3 conf inactive
COCCNc1nc(C)cc(-c2cc(-c3ccc(Cl)cc3)on2)n1	none
[O-]C1=N/[N+](=C/c2ccccc2Cl)CC1	PLCg1 inh 11 | PLCg1 ctr inactive | PLCbeta3 conf inactive
COc1ccc(-c2c(C)oc3c(CN4CCN(CCO)CC4)c(O)ccc3c2=O)cc1OC	none
COc1cc2[nH]c(=O)n(CCCCCC(=O)NC3CCCC3)c(=O)c2cc1OC	PLCg1 inh 10.3 | PLCg1 ctr inactive | PLCbeta3 conf inactive
Cc1c(C(=O)OCC(=O)c2c(N)n(CC(C)C)c(=O)n(C)c2=O)oc2ccccc12	PLCb3 inh 46 | PLCg1 ctr inactive | PLCbeta3 conf inactive
COC(=O)C1=C(C(=O)OC)C2CCCC1C1N=NN(c3ccccc3)C21 (configuration not stated)	none (no result: CendR NRP1 mod)
CC(=O)NC1C(=O)N(Cc2ccccc2)c2ccc(Br)cc21 (configuration not stated)	none
CC(=O)N1CCSc2ccc(S(=O)(=O)NCCc3cccc(C)c3)cc21	PLCg1 inh 16.1, DDE Tn6 FP inh 16.3 | DDE Tn6 FP ctr inactive | DDE Tn6 confirm inactive | PLCg1 ctr inactive | PLCbeta3 conf inactive
COC(=O)C(C)(C)c1cccnc1C#N	PLCg1 inh 75.6 | PLCg1 ctr 76.8 | PLCbeta3 conf inactive
O=C(Nc1ccc2c(c1)OCCO2)c1ccccc1Cl	none
CCCC1CCC2(CC1)CCC2OC(=O)Nc1cccc(C(F)(F)F)c1 (configuration not stated)	none (no result: CendR NRP1 mod, KLK7 zymogen act)
Nc1nc(Sc2ccc([N+](=O)[O-])cc2[N+](=O)[O-])n[nH]1	PLCg1 inh 9.5 | PLCg1 ctr inactive | PLCbeta3 conf inactive
Cc1ccc(NC(=O)C2CCCN(c3nnc(-n4cccc4)s3)C2)c(C)c1 (configuration not stated)	none (no result: CendR NRP1 mod)
CC1CCC(NC(=O)CN2C(=O)c3ccccc3S2(=O)=O)CC1 (configuration not stated)	PLCg1 inh 12.2 | PLCg1 ctr inactive | PLCbeta3 conf inactive
O=C(c1cc(-c2ccccc2)on1)N1CCC(Oc2cccnc2)CC1	none (no result: CendR NRP1 mod)
CN1C(=O)[C@@](O)(c2cn(C)c3ccccc23)c2cc(F)ccc21	PLCb3 inh 12 | PLCg1 ctr inactive | PLCbeta3 conf inactive
CCCC/C=C1/[C@@H](C(C)C)N(Cc2ccc3c(c2)OCO3)C2=N[C@H](c3ccccc3)CC(=O)N21	PLCb3 inh 11.1 (no result: CendR NRP1 mod, KLK7 zymogen act) | PLCg1 ctr inactive | PLCbeta3 conf inactive
N#Cc1cc2c(nc1SCC(N)=O)CCCCC2	none
CCN(CC(=O)NC1CCS(=O)(=O)C1)C(=O)C(c1ccccc1)c1ccccc1 (configuration not stated)	PLCg1 inh 12.4 | PLCg1 ctr inactive | PLCbeta3 conf inactive
CCOC(=O)C(C)Sc1nc2c(c(-c3cccs3)c1C#N)CCC2 (configuration not stated)	none
N/C(=N\NS(=O)(=O)c1ccc(Cl)cc1)c1ccccn1	PLCg1 inh 10 | PLCg1 ctr inactive | PLCbeta3 conf inactive
Cn1c(=O)c2cc(S(=O)(=O)NC(Cc3ccccc3)C(=O)NCc3ccco3)ccc2n(C)c1=O (configuration not stated)	PLCg1 inh 75 | PLCg1 ctr inactive | PLCbeta3 conf inactive
O=S(=O)(c1ccc(Cl)s1)N1CCC(c2cn3ccccc3n2)CC1	none (no result: CendR NRP1 mod)
Cc1cccc(N(C)C(=O)C2CCCN2S(=O)(=O)c2cccc3nsnc23)c1 (configuration not stated)	PLCg1 inh 10 | PLCg1 ctr inactive | PLCbeta3 conf inactive
COc1cc(C(=O)Nc2cccc(-c3nc4ccccc4o3)c2C)cc(OC)c1OC	PLCg1 inh 13.8 | PLCg1 ctr inactive | PLCbeta3 conf inactive
NC(N)=NS(=O)(=O)c1ccc(NC(=S)NC(=O)/C=C/c2cccs2)cc1	PLCg1 inh 13.1, DDE Tn6 FP inh 51.5 | DDE Tn6 FP ctr inactive | DDE Tn6 confirm inactive | PLCg1 ctr inactive | PLCbeta3 conf inactive

Assay outcomes (PubChem)
